Consider 20 compounds from ChEMBL document CHEMBL1759881, “Synthesis and anti-inflammatory activity of ent-kaurene derivatives” (Eur J Med Chem, 2011).

Activity calls are given as the source filed them. The calls are words filed in the database; no cut-off is given here.

The IC50 is the concentration that gives 50% inhibition.

Series [1] concerns RAW264.7. In words: Antiinflammatory activity in mouse RAW264.7 cells assessed as inhibition of LPS-induced IFN-gamma production at 5 uM pretreated for 15 mins before LPS challenge measured after 24 hrs by ELISA. The series is classed as functional, cell-based. A digest of the protocol:
(§1)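 RAW 264.7 macrophages pre-incubated 15 min with compound or left untreated, then LPS 250 ng/ml for 24 h. IL-6, IL-1, TNF and IFN measured in supernatant by ELISA. Means ± S.D. of three independent experiments run in triplicate.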

Series [2] has as its system RAW264.7. The series can be described thus: Antiinflammatory activity in mouse RAW264.7 cells assessed as inhibition of LPS-induced NOS2 protein expression pretreated at 5 uM for 15 mins before LPS challenge measured after 24 hrs by Western blotting. The series is classed as functional, cell-based. A digest of the protocol: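 Macrophages pre-incubated 15 min with compound, then LPS 250 ng/ml for 24 h. NOS-2 protein detected by Western blot with β-actin as loading control. A representative of three experiments is shown.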
(In western blotting, separated proteins are transferred to a membrane and probed.)

Series [3] deals with RAW264.7. The series can be described thus: Antiinflammatory activity in mouse RAW264.7 cells assessed as inhibition of LPS-induced TNFalpha production at 5 uM pretreated for 15 mins before LPS challenge measured after 24 hrs by ELISA. The series is classed as functional, cell-based. A digest of the protocol: as §1
The nature of series [4]: Cytotoxicity against LPS-stimulated mouse RAW264.7 cells assessed as cell viability at 1 to 25 uM pretreated for 15 mins before LPS challenge measured after 24 hrs by MTT assay. The series is classed as cell-based. The conditions noted are these: LPS-stimulated RAW264.7 cells, read-out: Activity. A digest of the protocol: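 RAW 264.7 cells plated at 10⁵ cells/well, treated with compound at 1–25 in the presence of LPS 250 ng/ml for 24 h. MTT then added for 4 h at 37 °C, formazan extracted in DMSO, absorbance read at 540 nm. Viability expressed relative to untreated controls. Triplicate wells, at least three independent experiments.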
(In general: Tetrazolium dyes change colour on reduction, which living cells bring about.)

Series [5] has as its system RAW264.7. In words: Antiinflammatory activity in mouse RAW264.7 cells assessed as inhibition of LPS-induced NOS2 mRNA expression pretreated at 5 uM for 15 mins before LPS challenge measured after 4 hrs by RT-PCR analysis. The series is classed as functional, cell-based. The method, boiled down: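 Macrophages pre-incubated 15 min with compound, then LPS 250 ng/ml for 4 h. NOS-2 mRNA measured by real-time quantitative PCR, samples in duplicate, normalized to housekeeping gene 36B4 (acidic ribosomal phosphoprotein P0). Fold induction taken from average replicate values. Means ± S.D. of three independent experiments in triplicate; Student's unpaired t test vs LPS.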

Series [6] concerns RAW264.7. In words: Antiinflammatory activity in mouse RAW264.7 cells assessed as inhibition of LPS-induced nitric oxide release pretreated for 15 mins before LPS challenge measured after 24 hrs by Griess method. The series is classed as functional, cell-based. The method, boiled down:
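RAW 264.7 cells pre-incubated 15 min with compound (1–25 range in the table; 1, 5, 10, 25, 50 for dose-response) or DMSO vehicle, then LPS 250 ng/ml for 24 h. Nitrite in supernatant measured by Griess reagent, absorbance at 548 nm against NaNO2 standard. IC50 is the concentration giving 50% inhibition of NO release. Means ± SD of three independent experiments in triplicate.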
For orientation: The Griess reaction detects nitrite, a stable product of nitric oxide.

Series [7] concerns RAW264.7. In words: Cytotoxicity against LPS-stimulated mouse RAW264.7 cells assessed as cell viability at 1 to 50 uM pretreated for 15 mins before LPS challenge measured after 24 hrs by MTT assay. The class given is cell-based. The conditions noted are these: raw264.7, 24 h. The method, boiled down:
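RAW 264.7 cells pre-treated 15 min with compound (1, 5, 10, 25, 50), then LPS 250 ng/ml for 24 h. Viability by MTT: 4 h at 37 °C, formazan dissolved in DMSO, absorbance 540 nm, relative to untreated control. Triplicate; means ± S.D. of three experiments.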

Series [8] concerns RAW264.7. In words: Inhibition of NF-kappaB activation in LPS-stimulated mouse RAW264.7 cells assessed as IkappaBalpha degradation pretreated at 5 uM for 15 mins before LPS challenge measured after 24 hrs by Western blotting. The series is classed as cell-based.
The subject of series [9] is RAW264.7. In words: Antiinflammatory activity in mouse RAW264.7 cells assessed as inhibition of LPS-induced IL-6 production at 5 uM pretreated for 15 mins before LPS challenge measured after 24 hrs by ELISA. The class given is functional, cell-based. The method, boiled down: as §1
In series [10] the test system is RAW264.7. The series can be described thus: Antiinflammatory activity in mouse RAW264.7 cells assessed as inhibition of LPS-induced IL-1alpha production at 5 uM pretreated for 15 mins before LPS challenge measured after 24 hrs by ELISA. The class given is functional, cell-based. The method, boiled down:
as §1

As for `C[C@@]12CCC[C@@](C)(C(=O)OC[Si](C)(C)C)[C@H]1CC[C@@]1(CC(=O)O)CCCC[C@H]12`, the result with RAW264.7 [1], in the series with RAW264.7 [2], in the series on RAW264.7 [3], with RAW264.7 [5], in the series on RAW264.7 [8] and in the series with RAW264.7 [9] was Active. Moreover, the result with RAW264.7 [10] was Active. The viability at 24 h, up to 25 µM in series [4] was 95%. In addition, the IC50 with RAW264.7 [6] came to 7 µM. Besides, the inhibition result in the series on RAW264.7 [6] was “Dose-dependent effect”. Besides, the Activity result in the series with RAW264.7 [7] is given as “Non-toxic”.
With `COC(=O)[C@]1(C)CCC[C@@]2(C)C3=CC[C@@H]4C[C@@]3(CC[C@H]12)C[C@]4(O)COC(=O)c1ccco1`, the viability at 24 h, up to 25 µM in [4] came to 99%. Moreover, the IC50 in the series with RAW264.7 [6] was determined as 10 µM.
For `COC(=O)[C@]1(C)CCC[C@@]2(C)[C@@H]3CC[C@@H]4C[C@@]3(CC[C@@H]21)C[C@H]4C=O`, in series [4], the viability at 24 h, up to 25 µM stood at 90%. Besides, the IC50 in the series on RAW264.7 [6] was greater than 25 µM.
Take `COC(=O)[C@]1(C)CCC[C@]2(C)[C@@H]1CC[C@@]13C[C@@H](C[C@@H]4O[C@@]412)[C@]1(CO1)C3`: the viability at 24 h, up to 25 µM in [4] stood at 99%. In the series on RAW264.7 [6], the concentration for half-maximal inhibition (IC50) was greater than 25 µM.
As for `C=C1C[C@@]23CC[C@@H]4[C@](C)(COS(=O)OC[C@]5(C)CCC[C@]6(C)[C@@H]5CC[C@]57CC(=C)[C@H](CC[C@H]56)C7)CCC[C@@]4(C)[C@@H]2CC[C@@H]1C3`, the viability at 24 h, up to 25 µM in [4] turned out to be 99%. Moreover, in the series on RAW264.7 [6], the IC50 was greater than 25 µM.
With `COC(=O)[C@]1(C)CCC[C@@]2(C)[C@@H]3CC[C@@H]4C[C@@]3(CC[C@@H]21)C(=O)[C@@]41CCN=N1`, the viability at 24 h, up to 25 µM in series [4] is 48%. Also, the IC50 with RAW264.7 [6] is greater than 25 µM.
Regarding `C=C1[C@@H]2CC[C@H]3[C@]4(C)CCC[C@@](C)(C(=O)OC)[C@H]4CC[C@]3(C2)[C@H]1O`, in [4], the viability at 24 h, up to 25 µM amounted to 97%. Also, in the series on RAW264.7 [6], the IC50 amounted to 5 µM and the inhibition entry was “Dose-dependent effect”.
With `COC(=O)[C@]1(C)CCC[C@@]2(C)[C@@H]3CC[C@@H]4C[C@@]3(CC[C@@H]21)C[C@H]4C` [DIHYDRO KAURENOIC ACID METHYL ESTER], the viability at 24 h, up to 25 µM in series [4] worked out at 72%. Further, the 50% inhibitory concentration (IC50) with RAW264.7 [6] was greater than 25 µM.
For the compound `C[C@@]12CCC[C@@](C)(C(=O)OCc3ccccc3)[C@H]1CC[C@@]1(CC(=O)O)CCCC[C@H]12`, the result with RAW264.7 [1], in the series on RAW264.7 [2], in the series with RAW264.7 [3], in the series with RAW264.7 [5], with RAW264.7 [8] and in the series on RAW264.7 [9] was Active. For the same compound, the result in the series with RAW264.7 [10] was Active. In addition, the viability at 24 h, up to 25 µM in series [4] came to 95%. In the series on RAW264.7 [6], the IC50 is 7 µM. Moreover, the inhibition entry in the series on RAW264.7 [6] was “Dose-dependent effect”. Further, in the series with RAW264.7 [7], the Activity entry is on record as “Non-toxic”.
As for `C=C1C[C@@]23CC[C@H]4[C@@](C)(CCC[C@@]4(C)C(=O)OC[Si](C)(C)C)[C@@H]2CC[C@@H]1C3`, the viability at 24 h, up to 25 µM in [4] came to 95%. Also, the IC50 with RAW264.7 [6] was greater than 25 µM.
For the compound `COC(=O)[C@]1(C)CCC[C@@]2(C)[C@@H]3CC[C@@H]4C[C@@]3(CC[C@@H]21)C[C@@]41COS(=O)O1` (some centres undefined), in [4], the viability at 24 h, up to 25 µM is 95%. In addition, in the series with RAW264.7 [6], the IC50 worked out at 17 µM.
As for `COC(=O)[C@]1(C)CCC[C@@]2(C)[C@@H]3CC[C@@H]4C[C@]3(C=C4/C=N/O)CC[C@@H]21`, the viability at 24 h, up to 25 µM in [4] is 99%. Further, in the series with RAW264.7 [6], the IC50 was greater than 25 µM.
In the case of `C=C1[C@@H]2CC[C@H]3[C@]4(C)CCC[C@@](C)(C(=O)Nc5ccccc5)[C@H]4CC[C@]3(C2)[C@H]1OC(C)=O`, the viability at 24 h, up to 25 µM in [4] is 85%. Besides, the 50% inhibitory concentration (IC50) in the series on RAW264.7 [6] was greater than 25 µM.
With `COC(=O)[C@]1(C)CCC[C@@]2(C)[C@@H]3CC[C@@H]4C[C@@]3(CC[C@@H]21)C[C@]41COS(=O)O1` (some centres undefined), the viability at 24 h, up to 25 µM in series [4] is 60%. In addition, in the series on RAW264.7 [6], the IC50 was greater than 25 µM.
Regarding `COC(=O)[C@]1(C)CCC[C@@]2(C)[C@@H]3CC[C@@H]4C[C@@]3(CC[C@@H]21)CC4=O`, in series [4], the viability at 24 h, up to 25 µM came to 98%. The IC50 in the series on RAW264.7 [6] was greater than 25 µM.
For `C=C1[C@@H]2CC[C@H]3[C@]4(C)CCC[C@@](C)(C(=O)O)[C@H]4CC[C@]3(C2)[C@H]1OC(C)=O`, in that order: 58% and greater than 25 µM.
For `C=C1C[C@@]23CC[C@@H]4[C@](C)(C(=O)OCc5ccccc5)CCC[C@@]4(C)C2=CC[C@@H]1C3` [GRANDIFLORENIC ACID BENZYL ESTER], the viability at 24 h, up to 25 µM in series [4] was determined as 23%. The IC50 in the series on RAW264.7 [6] was greater than 25 µM.
With `COC(=O)[C@]1(C)CCC[C@@]2(C)[C@@H]3CC[C@@H]4C[C@]3(C=C4C)CC[C@@H]21`, the viability at 24 h, up to 25 µM in series [4] worked out at 100%. The IC50 with RAW264.7 [6] was greater than 25 µM.
As to `C=C1C[C@@]23CC[C@@H]4[C@](C)(COC(C)=O)CCC[C@@]4(C)[C@@H]2CC[C@@H]1C3`, the viability at 24 h, up to 25 µM in series [4] stood at 99%. Besides, the IC50 in the series with RAW264.7 [6] turned out to be 12 µM.
The matching figures for `COC(=O)[C@]1(C)CCCC2(C)[C@@H]3CC[C@@H]4C[C@@]3(CC[C@@H]21)C[C@]41CO1` (some centres undefined): 90% and greater than 25 µM.
